Screening data as filed in PubChem.
Arrestin-AP2 inh: blocks beta-arrestin peptide binding to AP2 adaptin; FITC-arrestin peptide / GST-AP2 beads, flow cytometry; AP2 beta2 appendage carries R879A mutation; inhibition, % at 10 µM; AID 504490; actives 0.31% (n = 340,000);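 active = inhibition above a set limit, near 3 SD of compounds lacking own fluorescence, cut at about 54% in these data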
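system = GST-tagged AP2 beta2-adaptin appendage (R879A) on 4 µm glutathione beads | reagent = FITC-labelled arrestin peptide probe, 50 nM final | schedule = compound with beads 12 min RT, then probe 1 h RT | signal = HyperCyt-sampled flow cytometry, FL1 channel, ex 488/em 535 nm | read-out = percent response from loss of bead-bound FITC fluorescence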
NTR1 agonist: activates human neurotensin receptor 1; activation, % at 20 µM; actives 0.17% (n = 330,000); NTR1-U2OS beta-arrestin-GFP spot imaging, agonist mode;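 active = activation at or above 40% of the spot to cytoplasm intensity ratio, with at least 20 cells analyzed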
Target sequence (P30989 whole entry, looked up): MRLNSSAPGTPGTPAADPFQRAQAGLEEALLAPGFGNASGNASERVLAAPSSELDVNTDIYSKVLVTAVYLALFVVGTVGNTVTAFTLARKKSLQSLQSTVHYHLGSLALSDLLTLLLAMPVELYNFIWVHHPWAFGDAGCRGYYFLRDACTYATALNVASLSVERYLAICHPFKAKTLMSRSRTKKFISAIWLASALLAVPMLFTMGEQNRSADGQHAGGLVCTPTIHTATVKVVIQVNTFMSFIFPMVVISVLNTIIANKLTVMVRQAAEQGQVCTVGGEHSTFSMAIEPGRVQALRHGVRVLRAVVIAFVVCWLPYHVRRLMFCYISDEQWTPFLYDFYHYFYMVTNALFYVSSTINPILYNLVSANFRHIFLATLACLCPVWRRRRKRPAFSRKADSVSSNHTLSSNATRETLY
XiGFP reactiv: activators of X-chromosome reactivation in mouse fibroblasts. AID 743238. actives 0.055% (n = 360,000). activation, % at 7.58 µM. XiGFP mouse fibroblasts, % GFP-positive cells imaging, 3 d; cells co-treated with 5-aza-dC sensitizer; scaled so ellipticine positive control = 100%;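 active = mean normalized replicate activation at least 10% and every replicate at or above 10%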
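System: XiGFP fibroblasts, SV40-immortalized. Medium: DMEM plus 5-aza-dC sensitizer. Doses: single point. Timing: 3 d treatment, 15 min room-temperature fixation. Control set: ellipticine 6 µM.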
T cell modulator: T cell immune modulation candidate; response (vesicle binding), % at 7 µM; 2C CD8+ T cell-vesicle binding, flow cytometry; hits give low values; actives 0.068% (n = 330,000);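 active = response, share of CD8 T cells binding vesicles, and their 90th percentile fluorescence all below set limits, cut at about 80% in these data, passing the limit was not always enough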;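 note: values below 100% mean blocked vesicle binding to the CD8+ T cells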
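Read-out – percent CD8+ FL2 mean versus row control · System – murine 2C transgenic CD8+ T lymphocytes · Times – 1.5 h cell–vesicle binding at 37 °C, then 20 min icy labelling · Control set – naked vesicles low, QL9 vesicles with vehicle high · Detection – cytometric PE anti-B7-1 and Alexa647 anti-CD8 signals after 1% paraformaldehyde fixation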
beta cell repl: inducers of beta-cell replication in MIN6 cells; actives 0.29% (n = 330,000); MIN6 cells proliferation, ATPlite luminescence, 48 h; cells starved in 0.2% serum; 100% = growth in 10% serum; proliferation, % at 10 µM; AID 2380;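 active = compounds whose signal lies at least 3.5 SD above the mean of all wells on their plate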
V-ATPase pHluor: yeast V-ATPase proton transport regulation by pHLuorin. S. cerevisiae, pHLuorin cytosolic pH fluorescence. response, % at 10 µM. actives 0.37% (n = 350,000). AID 504577; in the data active = response mostly above about 7.3%, no sharp cut-off; inactive = mostly below about 5.4%; note: actives read high
Arr AP2 CP1: inhibitors of human beta-arrestin and AP2 interaction | inhibition, % at 10 µM | actives 2% (n = 1,300) | GST-AP2 beads, FITC arrestin peptide binding, flow cytometry; GST-fused beta2-adaptin appendage, R879A mutant | shares compounds with Arrestin-AP2 inh;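 active = inhibition above a set limit, roughly 3 SD of non-fluorescent compound noise, cut at about 38% in these data; inactive = inhibition at or below that limit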;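 note: loss of bead fluorescence from 50 nM FITC arrestin peptide bound to appendage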
GST-FITC bead: GST-GSH bead binding interference, counter-screen; shares compounds with Arrestin-AP2 inh; GST-fluorescein binding to GSH beads, fluorescence; inhibition, % at 10 µM; actives 2% (n = 1,300);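 active = inhibition above 50%, about 3 SD of the inhibition seen with non-fluorescent compounds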;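 note: fluorescein maleimide labelled GST captured on 4 micron glutathione beads; higher means more loss of bead fluorescence from quenching or blocked binding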
Of the large screens only hits and unclear results are named; the others gave an inactive call (follow-up assays come after a bar, where shown). In the library only some 0.89% were active in any assay of this set; here they are far more common.

COC(=O)C[C@@H]1CC[C@H]2[C@@H](COc3ccc(NC(=O)NCc4ccccc4)cc3C(=O)N2C)O1	none (no result: Arrestin-AP2 inh, NTR1 agonist, T cell modulator, beta cell repl, V-ATPase pHluor)
Cc1ccc(C(C)(C)NC(=O)C2CCC(=O)N(Cc3ccccc3F)C2)cc1 (centres undefined)	none | Arr AP2 CP1 inactive | GST-FITC bead inactive
Cc1ccc(C2=C(c3ccc([N+](=O)[O-])cc3)C(=O)OC2)cc1C	Arrestin-AP2 inh 54 | Arr AP2 CP1 inactive | GST-FITC bead inactive
C[C@@H]1CN([C@H](C)CO)C(=O)c2cc(-c3cccnc3)cnc2O[C@@H]1CN(C)Cc1ccccc1	none (no result: Arrestin-AP2 inh, NTR1 agonist, T cell modulator, beta cell repl, V-ATPase pHluor)
O=C(C[C@@H]1CC[C@H]2[C@@H](COC[C@H](O)CN2Cc2ccc3c(c2)OCO3)O1)N1CCOCC1	none (no result: Arrestin-AP2 inh, NTR1 agonist, T cell modulator, beta cell repl, V-ATPase pHluor)
Cc1nnc(SCC(=O)Nc2ccc(C(N)=O)cc2)n1-c1ccccc1	none
O=C(NNC(=O)c1ccc(Cl)nc1)c1ccncc1	Arrestin-AP2 inh 57 | Arr AP2 CP1 inactive | GST-FITC bead inactive
C[C@@H]1CCCCO[C@H](CN(C)CC2CC2)[C@@H](C)CN([C@H](C)CO)C(=O)c2cc(NC(=O)CCC(F)(F)F)ccc2O1	none (no result: Arrestin-AP2 inh, NTR1 agonist, T cell modulator, beta cell repl, V-ATPase pHluor)
COc1ccc(N2CCCC2)c(NC(=O)c2ccc(Br)o2)c1	Arrestin-AP2 inh 64 | Arr AP2 CP1 inactive | GST-FITC bead inactive
CC(=O)Nc1ccc(NC(=O)CSc2nnc(C)n2-c2ccccc2)cc1	Arrestin-AP2 inh 60 | Arr AP2 CP1 inactive | GST-FITC bead inactive
Cc1ccccc1/C=N/Nc1ccc(Cl)nn1	Arrestin-AP2 inh 60 | Arr AP2 CP1 inactive | GST-FITC bead inactive
O=C(Nc1ccccc1N1CCCC1)c1ccc(Br)o1	none (no result: XiGFP reactiv)
CCCNC(=O)C[C@H]1CC[C@H]2[C@@H](COc3ccc(NC(=O)c4ccc(OC)cc4)cc3C(=O)N2C)O1	none (no result: Arrestin-AP2 inh, NTR1 agonist, T cell modulator, beta cell repl, V-ATPase pHluor)
Cc1csc(=Nc2cccnc2)n1CC1CCCCC1	Arrestin-AP2 inh 70 | Arr AP2 CP1 inactive | GST-FITC bead inactive
COc1ccc(/C=C2\C(=O)NCC(=O)N2Cc2ccccc2)cc1	none (no result: XiGFP reactiv)
COc1ccccc1N1CCN(C(=O)CSc2ncnc3scc(-c4ccccc4)c23)CC1	Arrestin-AP2 inh 60 | Arr AP2 CP1 inactive | GST-FITC bead inactive
Cc1ccn2c(NC(=O)C(C)(C)Oc3ccc(Cl)cc3)c(-c3cccs3)nc2c1	Arrestin-AP2 inh 60 | Arr AP2 CP1 inactive | GST-FITC bead inactive
CCOC(=O)N1CCN(C(=O)c2ccc(C#CC3(O)CCCCC3)cc2)CC1	none (no result: XiGFP reactiv)
O=C(Nc1ccc(NC(=S)NC(=O)c2ccccc2Cl)cc1)c1cccc(Cl)c1	Arrestin-AP2 inh 59 (no result: XiGFP reactiv) | Arr AP2 CP1 inactive | GST-FITC bead inactive
COc1ccc(S(=O)(=O)N(C)C[C@@H]2Oc3ccc(NC(=O)Cc4cn(C)c5ccccc45)cc3CC(=O)N([C@@H](C)CO)C[C@H]2C)cc1	none (no result: Arrestin-AP2 inh, NTR1 agonist, T cell modulator, beta cell repl, V-ATPase pHluor)
CC(=O)OC(COc1ccccc1)Cn1cnc2ccccc21 (centres undefined)	Arrestin-AP2 inh 55 | Arr AP2 CP1 inactive | GST-FITC bead inactive
COc1ccc(-c2csc3ncnc(N4CCN(c5ccccc5O)CC4)c23)cc1	Arrestin-AP2 inh 56 (no result: XiGFP reactiv) | Arr AP2 CP1 inactive | GST-FITC bead inactive
CCN1/C(=C2\SC(=S)N(Cc3ccccc3)C2=O)Sc2ccccc21	Arrestin-AP2 inh 107 (no result: V-ATPase pHluor) | Arr AP2 CP1 inactive | GST-FITC bead inactive
NS(=O)(=O)c1ccc(NC(=O)/C=C/c2cn(-c3ccccc3)nc2-c2cccc(Cl)c2)cc1	Arrestin-AP2 inh 58 | Arr AP2 CP1 inactive | GST-FITC bead inactive
COc1ccc2c3c(n(C)c2c1)[C@@H](CO)N(Cc1nccs1)CC31CCN(C(C)=O)CC1	none (no result: Arrestin-AP2 inh, NTR1 agonist, T cell modulator, beta cell repl, V-ATPase pHluor)
COc1ccc(OC)c(S(=O)(=O)Nc2cccc(-c3ccc(N4CCCCCC4)nn3)c2)c1	Arrestin-AP2 inh 60 | Arr AP2 CP1 inactive | GST-FITC bead inactive
